Test results from ChEMBL document CHEMBL1158351, “Studies on chemical structure modification and biology of a natural product, gambogic acid (I): Synthesis and biological evaluation of oxidized analogues of gambogic acid” (Eur J Med Chem, 2009).
pIC50: −log10 of the molar value.

Assays:
Type in all cases: functional, cell-based
[1] = system: HT-29; assay: Cytotoxicity against human HT-29 cells after 48 hrs by MTT assay; conditions: HT-29, 48 h
In short: (§1)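 Cells in RPMI-1640 with 10% heat-inactivated calf serum, penicillin/streptomycin, 5% CO2, 37 °C. Seeded at 5×10³ per well and exposed to six concentrations of 0.01–1000 for 48 h. Then 0.5% MTT for 4 h at 37 °C, formazan dissolved in DMSO, absorbance read at 570 nm. Inhibition calculated as (1 − treated/control absorbance)×100. IC50 is the concentration giving 50% inhibition; mean ± SD of three observations.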

[2] = system: A549; assay: Cytotoxicity against human A549 cells after 48 hrs by MTT assay; conditions: A549, 48 h; in short: as §1
[3] = system: Bel-7402; assay: Cytotoxicity against human Bel7402 cells after 48 hrs by MTT assay; conditions: Bel-7402, 48 h; in short: as §1
[4] = system: BGC-823; assay: Cytotoxicity against human BGC823 cells after 48 hrs by MTT assay; conditions: BGC-823, 48 h; in short: as §1
[5] = system: SK-OV-3; assay: Cytotoxicity against human SKOV3 cells after 48 hrs by MTT assay; conditions: SK-OV-3, 48 h; in short: as §1

C/C(=C/C[C@@]12OC(C)(C)[C@@H]3C[C@@H](C=C4C(=O)c5c(O)c6c(c(CC7OC7(C)C)c5O[C@]431)O[C@](C)(CCC1OC1(C)C)C=C6)C2=O)C(=O)O (stereo not given in full)
pIC50 [1]: 5.68
pIC50 [2]: 5.81
pIC50 [3]: 5.43
pIC50 [4]: 5.36
pIC50 [5]: 6.12

COC(=O)/C(C)=C\C[C@@]12OC(C)(C)[C@@H]3C[C@@H](C=C4C(=O)c5c(OC)c6c(c(CC=C(C)C)c5O[C@]431)O[C@](C)(CC[C@@H](O)C(C)(C)O)C=C6)C2=O
pIC50 [1]: < 4.00
pIC50 [2]: < 4.00
pIC50 [3]: < 4.00
pIC50 [4]: < 4.00
pIC50 [5]: < 4.00

COC(=O)/C(C)=C\C[C@@]12OC(C)(C)[C@@H]3C[C@@H](C=C4C(=O)c5c(OC)c6c(c(CC=C(C)C)c5O[C@]431)O[C@](C)(CCC1OC1(C)C)C=C6)C2=O (stereo not given in full)
pIC50 [1]: 5.66
pIC50 [2]: 5.83
pIC50 [3]: 5.85
pIC50 [4]: 6.12
pIC50 [5]: 6.19

C/C(=C/C[C@@]12OC(C)(C)[C@@H]3C[C@@H](C=C4C(=O)c5c(O)c6c(c(C/C=C(\C)CO)c5O[C@]431)O[C@](C)(CC/C=C(\C)C=O)C=C6)C2=O)C(=O)O
pIC50 [1]: 5.68
pIC50 [2]: 4.69
pIC50 [3]: 4.82
pIC50 [4]: 5.17
pIC50 [5]: 5.74

CC(C)=CCC[C@]1(C)C=Cc2c(O)c3c(c(C/C=C(\C)CO)c2O1)O[C@]12C(=C[C@@H]4C[C@H]1C(C)(C)O[C@@]2(C/C=C(/C)C(=O)O)C4=O)C3=O
pIC50 [1]: 5.58
pIC50 [2]: 5.23
pIC50 [3]: 5.40
pIC50 [4]: 5.31
pIC50 [5]: 5.79
